Assay outcomes from PubChem BioAssay.
SENP6 block: blocks the human protease SENP6; Recombinant SENP6 catalytic domain, aminoluciferin luminescence; inhibition, % at 10 µM; 330,000 tested, 1.8% active; AID 2599;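 active = inhibition above about 50% at the single tested dose, limit read from the data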
SENP8 block-1: SENP8 (human) protease inhibition; recombinant SENP8, Nedd8 substrate fluorescence; inhibition, % at 20 µM; 360,000 tested, 0.64% active; in the data active = inhibition mostly above about 40%, no sharp cut-off; inactive = mostly below about 27%
SENP8 block-2: blocks the human protease SENP8. purified SENP8, Z-RLRGG-aminoluciferin cleavage, luminescence. inhibition, % at 10 µM. 330,000 tested, 1.2% active. Q96LD8. AID 2540; in the data active = inhibition above about 50%
SENP7 inh: blocks the human protease SENP7; Q9BQF6; recombinant SENP7, Z-RLRGG-aminoluciferin luminescence, 40 min; inhibition, % at 5 µM; 330,000 tested, 1.5% active;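 active = inhibition above about 50% at the single test dose, limit read from the data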
Target sequence (Q9BQF6 706-1050 limits assumed): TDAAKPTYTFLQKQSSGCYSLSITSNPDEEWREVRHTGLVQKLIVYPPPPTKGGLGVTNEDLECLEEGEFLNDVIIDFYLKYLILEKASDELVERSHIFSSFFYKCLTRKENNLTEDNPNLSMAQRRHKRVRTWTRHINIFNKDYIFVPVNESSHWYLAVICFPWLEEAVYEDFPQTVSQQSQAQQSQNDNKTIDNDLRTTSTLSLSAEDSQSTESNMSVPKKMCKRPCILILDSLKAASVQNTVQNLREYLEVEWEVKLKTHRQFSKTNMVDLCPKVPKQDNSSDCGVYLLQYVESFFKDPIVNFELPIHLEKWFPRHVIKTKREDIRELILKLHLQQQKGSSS
SENP1 FRET inh: SENP1 (human) catalytic domain inhibition | Q9P0U3 | recombinant SENP1 catalytic domain, CyPet-SUMO1-YPet FRET cleavage | inhibition, % at 10 µM | 360,000 tested, 0.21% active;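 active = inhibition at least 30% at 10 µM, raw YFP signal under a set limit, fluorescence ratio 0.5 to 1.5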
Target sequence (Q9P0U3 419-644 limits assumed): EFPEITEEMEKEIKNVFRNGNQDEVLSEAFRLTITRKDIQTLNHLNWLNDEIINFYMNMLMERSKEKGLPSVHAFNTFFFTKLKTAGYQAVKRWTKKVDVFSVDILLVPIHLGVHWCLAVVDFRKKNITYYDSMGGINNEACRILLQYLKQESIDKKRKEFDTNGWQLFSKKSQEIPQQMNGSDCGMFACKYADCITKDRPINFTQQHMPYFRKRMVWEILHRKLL
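Controls: no-enzyme wells low, DMSO-plus-enzyme wells high control. Test system: human recombinant His6-tagged SENP1 catalytic domain enzyme. Reagent: SFCypet-SUMO1-SFYpet FRET protein substrate, 25 nM final. Doses: one dose per compound, 10 µM, 0.5% DMSO. Detection: FRET, CFP and YFP emission. Timing: 50 min reaction at room temperature.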
Platelet DG rel: modulates dense granule release in human platelets; human platelet-rich plasma, SFLLRN dense granule ATP release, luminescence; inhibition, %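 (compounds screened at 7.5 µM in platelet-rich plasma)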; 300,000 tested, 0.22% active;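 active = mean replicate score, as percent of positive control, at or above 50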
SENP8 conf: confirmation of human SENP8 protease inhibitors; 6,200 tested, 40% active; Recombinant SENP8, Z-RLRGG-aminoluciferin luminescence, 60 min; inhibition, % at 12.5 µM; shares compounds with SENP7 inh;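 active = mean inhibition across replicates above about 50%, limit read from the data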
SENP6 conf: human SENP6 inhibition, confirmed | 6,200 tested, 58% active | shares compounds with SENP7 inh | inhibition, % at 12.5 µM | recombinant SENP6, Z-RLRGG-aminoluciferin luminescence
SENP7 confirm: confirmation of human SENP7 protease inhibitors | inhibition, % at 12.5 µM | recombinant SENP7, Z-RLRGG-aminoluciferin luminescence, 40 min | AID 488917 | 6,200 tested, 69% active | shares compounds with SENP7 inh
Casp3 SENP sel: selectivity test for SENP inhibitors: human caspase-3 inhibition; inhibition, % at 12.5 µM; purified caspase-3, Z-DEVD-aminoluciferin luminescence, 60 min; AID 488918; 6,200 tested, 60% active; shares compounds with SENP7 inh;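 active = mean inhibition above about 50%, limit read from the data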
Luc interf: luminescence interference (SENP counter-screen); AID 488919; 6,200 tested, 39% active; inhibition, % at 12.5 µM; Pre-incubated SENP8/Z-RLRGG-aminoluciferin, luciferase luminescence interference; shares compounds with SENP7 inh;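 active = mean inhibition above about 50% when retested at one dose, limit read from the data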
Of the large screens only hits and unclear results are named; the others gave an inactive call (follow-up assays come after a bar, where shown); ! = not confirmed by another sample. The list is not random: actives were taken first. Their share in the collection is about 2.6%.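 The calls were made as follows, unless noted: active = mean inhibition above about 50% in the one-dose retest (limit read from the data); inactive = the rest.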

O=C1c2cccc(O)c2C(=O)c2c(O)cccc21	none (no result: SENP8 block-1, SENP1 FRET inh)
Cc1cnc(N=Nc2ccccc2)[nH]1	none (no result: SENP6 block, SENP8 block-2, SENP7 inh, Platelet DG rel)
Cc1cnc(NC(=O)C2COc3ccccc3O2)s1 (stereo not given)	SENP6 block 57.9, SENP8 block-2 52.0, SENP7 inh 65.2 | SENP8 conf 69.2 | SENP6 conf 67.8 | SENP7 confirm 89.4 | Casp3 SENP sel 79.4 | Luc interf 72.6
C[C@H](CO)N1C[C@H](C)[C@@H](CN(C)Cc2ccncc2)Oc2c(NC(=O)CCC(F)(F)F)cccc2C1=O	none (no result: Platelet DG rel)
O=C(c1sc2ccccc2c1Cl)N(Cc1cccs1)C1CCS(=O)(=O)C1 (stereo not given)	none
COc1ccc(Br)cc1-c1noc(-c2ccccc2F)n1	none
COc1c(Cl)cc(C(=O)Nc2ccccc2C(=O)O)cc1Cl	SENP6 block 76, SENP8 block-2 69 | SENP8 conf 81 | SENP6 conf 79 | SENP7 confirm 86 | Casp3 SENP sel inactive | Luc interf 84
CC1=NN(c2ccc(Br)cc2)C(=O)/C1=C/c1cccs1	SENP6 block 74.8, SENP8 block-1 43.2, SENP7 inh 69.7 | SENP8 conf inactive | SENP6 conf inactive | SENP7 confirm inactive | Casp3 SENP sel inactive | Luc interf inactive
CN1CCN(/N=C/c2ccc(-c3ccccc3)cc2)CC1	SENP8 block-2 79, SENP7 inh 83 | SENP8 conf 82 | SENP6 conf 86 | SENP7 confirm 98 | Casp3 SENP sel 90 | Luc interf 50
N#Cc1c(NC(=O)CSc2ncn[nH]2)sc2c1CCCCC2	SENP6 block 76.4, SENP8 block-2 67.9 | SENP8 conf inactive | SENP6 conf 83.2 | SENP7 confirm 88.8 | Casp3 SENP sel inactive | Luc interf inactive
COc1cc2c(C#N)c(N3CCCC3)nc(N)c2c(N)n1	SENP6 block 95, SENP8 block-2 88, SENP7 inh 73! | SENP8 conf inactive | SENP6 conf 62 | SENP7 confirm inactive | Casp3 SENP sel inactive | Luc interf inactive
Cc1cccc(C(=O)n2c(=S)nc3ccccn32)c1	SENP6 block 91, SENP7 inh 90 | SENP8 conf 77 | SENP6 conf 82 | SENP7 confirm 92 | Casp3 SENP sel 69 | Luc interf 56
Cc1cc(C(=O)c2ccccc2)cc(C)c1O	none (no result: SENP6 block, SENP8 block-2, SENP7 inh, Platelet DG rel)
CC(=O)c1sc(NC(=O)c2ccc(C)c(C)c2)nc1C	none
CCSC1=N/C(=C\c2ccc(-c3ccccc3[N+](=O)[O-])o2)C(=O)S1	SENP6 block 50.4 | SENP8 conf inactive | SENP6 conf inactive | SENP7 confirm inactive | Casp3 SENP sel inactive | Luc interf inactive
NC(=O)NC[C@@H]1CC[C@@H](Cc2ccc(-c3ccccc3)cc2)O1	none (no result: SENP6 block, SENP8 block-2, Platelet DG rel)
CC(=O)c1cc2c(=O)c3cc(C)ccc3oc2nc1C	SENP6 block 75, SENP8 block-2 64, SENP7 inh 64 | SENP8 conf inactive | SENP6 conf inactive | SENP7 confirm inactive | Casp3 SENP sel 56 | Luc interf inactive
Cc1ccccc1-c1nnc(-c2ccccc2)o1	SENP6 block 87, SENP8 block-2 83, SENP7 inh 83 | SENP8 conf 78 | SENP6 conf 88 | SENP7 confirm 98 | Casp3 SENP sel 84 | Luc interf 74
CCN(CC(=O)Nc1c(F)cccc1F)C(=O)c1ccc2ncsc2c1	none
CCN(CC)CCNc1ccc(CO)c2sc3ccccc3c(=O)c12	none
N#C/C(=C(/O)c1cc2ccccc2o1)c1nc2ccccc2s1	SENP8 block-2 95, SENP7 inh 70 | SENP8 conf inactive | SENP6 conf inactive | SENP7 confirm inactive | Casp3 SENP sel inactive | Luc interf 61
COc1cccc(C(N)=O)c1	none
O=C(c1ccc(S(=O)(=O)N2CCCC2)cc1)N(c1ccccc1)C1C=CS(=O)(=O)C1 (stereo not given)	SENP6 block 63 | SENP8 conf inactive | SENP6 conf inactive | SENP7 confirm inactive | Casp3 SENP sel inactive | Luc interf inactive
O=c1/c(=C\c2ccc3c(c2)OCO3)sc2n1CCCN=2	SENP6 block 78.2, SENP8 block-2 55.4, SENP7 inh 69.2 | SENP8 conf inactive | SENP6 conf inactive | SENP7 confirm 60.6 | Casp3 SENP sel inactive | Luc interf inactive
O=C(Nc1cccs1)Nc1ccc(Br)cc1F	SENP6 block 64.4 | SENP8 conf inactive | SENP6 conf inactive | SENP7 confirm 60.8 | Casp3 SENP sel inactive | Luc interf inactive
O=C(NC1CCCCC1)C(C1CC1)N1CCc2ccccc2C1 (stereo not given)	none (no result: SENP6 block, SENP8 block-2, SENP7 inh, Platelet DG rel)
O=C(Nc1ccc2c(c1)OCCO2)c1ccc2nccnc2c1	SENP6 block 53.3 | SENP8 conf 50.5 | SENP6 conf inactive | SENP7 confirm 81.9 | Casp3 SENP sel 80.3 | Luc interf 59.5
O=C(c1cc(-c2ccc(Cl)cc2)on1)N1CCCC1	SENP6 block 56.1 | SENP8 conf inactive | SENP6 conf inactive | SENP7 confirm inactive | Casp3 SENP sel inactive | Luc interf inactive
COc1ccc(C2CC(c3ccc4ccccc4c3OC(C)=O)=NN2C(C)=O)cc1 (stereo not given)	none
CCCOc1cc2c(C#N)c(N3CCCC3)nc(N)c2c(N)n1	SENP6 block 85, SENP8 block-2 67, SENP7 inh 61 | SENP8 conf inactive | SENP6 conf 75 | SENP7 confirm inactive | Luc interf inactive
Cc1ccccc1NC(=O)c1ccc2c(c1)C(=O)N(CC(C)C)C2=O	none
O=S(=O)(CCN1CCCC1)NCCNS(=O)(=O)c1ccc(F)cc1Br	none (no result: SENP6 block, SENP8 block-2, SENP7 inh, Platelet DG rel)
O=C(NCc1ccc(Cl)cc1)c1cc(=O)[nH]c2ccc(S(=O)(=O)N3CCOCC3)cc12	none
Cc1ccc(-c2nc3sc4c(c3c(=O)n2N)CCCC4)cc1	SENP6 block 72, SENP7 inh 54 | SENP8 conf inactive | SENP6 conf 66 | SENP7 confirm 88 | Casp3 SENP sel inactive | Luc interf inactive
C=CCSc1nnc(-c2ccccc2N=Cc2c(C)[nH]n(-c3ccccc3)c2=O)c(=O)[nH]1	none
Cc1cc(C(=O)Nc2sc3c(c2C#N)CCCCC3)cs1	SENP6 block 57.2, SENP7 inh 76.7 | SENP8 conf inactive | SENP6 conf inactive | SENP7 confirm inactive | Casp3 SENP sel inactive | Luc interf inactive
